Reference: ChEMBL document CHEMBL1150419, “Structure-activity relationships of a peptide inhibitor of the human FcRn:human IgG interaction” (Bioorg Med Chem, 2008)
Square brackets hold non-standard residues; d marks the D form. Peptide text beside a SMILES is read from it. Dap = NC[C@H](N)C(=O)O

Tests used:
[1] = biological target: T1, IgG receptor FcRn large subunit p51 (Homo sapiens, UniProt P55899); test: Binding affinity to human FcRn at pH 6 by surface plasmon resonance assay
Outline: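 Soluble human FcRn coupled to the dextran surface of a CM5 chip; peptide dilutions flowed over the chip. The equilibrium response at each dilution was plotted against concentration and fitted to a steady-state affinity model to give Kd.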

[2] = biological target: T1, IgG receptor FcRn large subunit p51; test: Inhibition of human IgG binding to soluble human FcRn by ELISA
Outline: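 Biotinylated soluble human FcRn immobilized on neutravidin plates, incubated with hIgG (3 nM, constant) and peptide at varying concentrations for 2 h at 37 °C. After washing, bound hIgG detected with peroxidase-conjugated hIgG-specific Fab fragments.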

T1 sequence (P55899 whole entry): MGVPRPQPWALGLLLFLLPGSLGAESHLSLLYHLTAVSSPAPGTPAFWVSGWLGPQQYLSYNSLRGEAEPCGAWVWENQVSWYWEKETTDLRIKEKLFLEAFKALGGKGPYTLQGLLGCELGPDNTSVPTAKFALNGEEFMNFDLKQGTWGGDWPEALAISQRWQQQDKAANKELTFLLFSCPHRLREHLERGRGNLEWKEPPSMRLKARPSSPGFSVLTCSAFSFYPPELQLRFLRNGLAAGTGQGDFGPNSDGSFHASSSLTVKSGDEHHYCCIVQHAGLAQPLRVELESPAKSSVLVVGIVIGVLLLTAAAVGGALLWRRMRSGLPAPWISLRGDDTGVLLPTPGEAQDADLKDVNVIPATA

Structure (SMILES) | Kd [1] [µM] | IC50 [2] [µM]
CC(C)C[C@H](NC(=O)CNC(=O)CNC(=O)[C@H](Cc1ccccc1)NC(=O)[C@H](Cc1cnc[nH]1)NC(=O)CNC(=O)[C@@H](NC(=O)[C@H](NC(=O)[C@H](Cc1ccccc1)NC(=O)[C@H](CCCNC(=N)N)NC(=O)[C@@H](N)CCC(N)=O)C(C)(C)S)[C@@H](C)O)C(=O)N[C@H](Cc1ccc(O)cc1)C(=O)N1CCC[C@H]1C(=O)N[C@H](CS)C(=O)N[C@@H](CC(N)=O)C(=O)NCC(=O)N1CCC[C@H]1C(=O)O | > 250 | –
CC(C)C[C@@H](C(=O)N[C@@H](Cc1ccc(O)cc1)C(=O)N1CCC[C@H]1C(=O)N[C@@H](CS)C(=O)O)N1CC[C@H](NC(=O)CNC(=O)[C@H](Cc2ccccc2)NC(=O)[C@H](Cc2cnc[nH]2)NC(=O)CNC(=O)[C@@H](NC(=O)[C@@H](NC(=O)[C@H](Cc2ccccc2)NC(=O)[C@@H](N)CCCNC(=N)N)C(C)(C)S)[C@@H](C)O)C1=O | – | 19
CC(C)C[C@@H](NC(=O)CNC(=O)CNC(=O)[C@@H](Cc1ccccc1)NC(=O)[C@H](Cc1cnc[nH]1)NC(=O)CNC(=O)[C@@H](NC(=O)[C@H](NC(=O)[C@H](Cc1ccccc1)NC(=O)[C@H](CCCNC(=N)N)NC(=O)[C@@H](N)CCC(N)=O)C(C)(C)S)[C@@H](C)O)C(=O)N[C@@H](Cc1ccc(O)cc1)C(=O)N1CCC[C@H]1C(=O)N[C@H](CS)C(=O)N[C@@H](CC(N)=O)C(=O)NCC(=O)N1CCC[C@H]1C(=O)O | > 250 | –
CC(C)C[C@H](NC(=O)CNC(=O)CNC(=O)[C@@H](Cc1ccccc1)NC(=O)[C@H](Cc1cnc[nH]1)NC(=O)CNC(=O)[C@@H](NC(=O)[C@@H](NC(=O)[C@H](Cc1ccccc1)NC(=O)[C@H](CCCN=C(N)N)NC(=O)[C@@H](N)CCC(N)=O)C(C)(C)S)[C@@H](C)O)C(=O)N[C@@H](Cc1ccc(O)cc1)C(=O)N1CCC[C@H]1C(=O)N[C@@H](CS)C(=O)N[C@@H](CC(N)=O)C(=O)NCC(=O)N1CCC[C@H]1C(=O)O | > 250 | –
CC(C)C[C@H](NC(=O)Cc1cccc(NC(=O)[C@H](Cc2ccccc2)NC(=O)[C@H](Cc2cnc[nH]2)NC(=O)CNC(=O)[C@@H](NC(=O)[C@@H](NC(=O)[C@H](Cc2ccccc2)NC(=O)[C@@H](N)CCCN=C(N)N)C(C)(C)S)[C@@H](C)O)c1)C(=O)N[C@@H](Cc1ccc(O)cc1)C(=O)N1CCC[C@H]1C(=O)N[C@@H](CS)C(=O)O | – | 14
CC(C)C[C@H](NC(=O)CNC(=O)CNC(=O)[C@H](Cc1ccccc1)NC(=O)[C@H](Cc1cnc[nH]1)NC(=O)CNC(=O)[C@@H](NC(=O)[C@H](CCS)NC(=O)[C@H](Cc1ccccc1)NC(=O)[C@H](CCCNC(=N)N)NC(=O)[C@@H](N)CCC(N)=O)[C@@H](C)O)C(=O)N[C@@H](Cc1ccc(O)cc1)C(=O)N1CCC[C@H]1C(=O)N[C@H](C(=O)N[C@@H](CC(N)=O)C(=O)NCC(=O)N1CCC[C@H]1C(=O)O)C(C)(C)S | 2.1 | –
CC(C)C[C@H](NC(=O)CNC(=O)CNC(=O)[C@H](Cc1ccccc1)NC(=O)[C@H](Cc1cnc[nH]1)NC(=O)CNC(=O)[C@@H](NC(=O)[C@H](CC(=O)O)NC(=O)[C@H](Cc1ccccc1)NC(=O)[C@H](CCCN=C(N)N)NC(=O)[C@@H](N)CCC(N)=O)[C@@H](C)O)C(=O)N[C@@H](Cc1ccc(O)cc1)C(=O)N1CCC[C@H]1C(=O)N[C@@H](CN)C(=O)N[C@@H](CC(N)=O)C(=O)NCC(=O)N1CCC[C@H]1C(=O)O | – | 32
CC(C)C[C@H](NC(=O)c1ccc(CNC(=O)[C@H](Cc2ccccc2)NC(=O)[C@H](Cc2cnc[nH]2)NC(=O)CNC(=O)[C@@H](NC(=O)[C@@H](NC(=O)[C@H](Cc2ccccc2)NC(=O)[C@@H](N)CCCNC(=N)N)C(C)(C)S)[C@@H](C)O)cc1)C(=O)N[C@@H](Cc1ccc(O)cc1)C(=O)N1CCC[C@H]1C(=O)N[C@@H](CS)C(=O)O | – | > 125
CC(C)C[C@H](NC(=O)CNC(=O)CNC(=O)[C@H](Cc1ccccc1)NC(=O)[C@H](Cc1cnc[nH]1)NC(=O)CNC(=O)[C@@H](NC(=O)[C@H](CN)NC(=O)[C@H](Cc1ccccc1)NC(=O)[C@H](CCCNC(=N)N)NC(=O)[C@@H](N)CCC(N)=O)[C@@H](C)O)C(=O)N[C@@H](Cc1ccc(O)cc1)C(=O)N1CCC[C@H]1C(=O)N[C@@H](CC(=O)O)C(=O)N[C@@H](CC(N)=O)C(=O)NCC(=O)N1CCC[C@H]1C(=O)O | – | 120
CC(C)C[C@H](NC(=O)CNC(=O)CNC(=O)[C@H](Cc1ccccc1)NC(=O)[C@H](Cc1cnc[nH]1)NC(=O)CNC(=O)[C@@H](NC(=O)[C@H](CCCN)NC(=O)[C@H](Cc1ccccc1)NC(=O)[C@H](CCCNC(=N)N)NC(=O)[C@@H](N)CCC(N)=O)[C@@H](C)O)C(=O)N[C@@H](Cc1ccc(O)cc1)C(=O)N1CCC[C@H]1C(=O)N[C@@H](CCC(=O)O)C(=O)N[C@@H](CC(N)=O)C(=O)NCC(=O)N1CCC[C@H]1C(=O)O | – | 30
CC(C)C[C@H](NC(=O)Cc1ccc(NC(=O)[C@H](Cc2ccccc2)NC(=O)[C@H](Cc2cnc[nH]2)NC(=O)CNC(=O)[C@@H](NC(=O)[C@@H](NC(=O)[C@H](Cc2ccccc2)NC(=O)[C@@H](N)CCCN=C(N)N)C(C)(C)S)[C@@H](C)O)cc1)C(=O)N[C@@H](Cc1ccc(O)cc1)C(=O)N1CCC[C@H]1C(=O)N[C@@H](CS)C(=O)O | – | > 125
CC(C)C[C@H](NC(=O)CNC(=O)CNC(=O)[C@H](Cc1ccccc1)NC(=O)[C@H](Cc1cnc[nH]1)NC(=O)CNC(=O)[C@@H](NC(=O)[C@H](CCCN)NC(=O)[C@H](Cc1ccccc1)NC(=O)[C@H](CCCNC(=N)N)NC(=O)[C@@H](N)CCC(N)=O)[C@@H](C)O)C(=O)N[C@@H](Cc1ccc(O)cc1)C(=O)N1CCC[C@H]1C(=O)N[C@@H](CC(=O)O)C(=O)N[C@@H](CC(N)=O)C(=O)NCC(=O)N1CCC[C@H]1C(=O)O | – | 120
CC(C)C[C@H](NC(=O)CNC(=O)CN(C)C(=O)[C@H](Cc1ccccc1)NC(=O)[C@H](Cc1cnc[nH]1)NC(=O)CNC(=O)[C@@H](NC(=O)[C@@H](NC(=O)[C@H](Cc1ccccc1)NC(=O)[C@H](CCCN=C(N)N)NC(=O)[C@@H](N)CCC(N)=O)C(C)(C)S)[C@@H](C)O)C(=O)N[C@@H](Cc1ccc(O)cc1)C(=O)N1CCC[C@H]1C(=O)N[C@@H](CS)C(=O)N[C@@H](CC(N)=O)C(=O)NCC(=O)N1CCC[C@H]1C(=O)O | 2 | –
CC(C)C[C@H](NC(=O)[C@H]1CSC2C[C@@H](NC(=O)[C@H](Cc3ccccc3)NC(=O)[C@H](Cc3cnc[nH]3)NC(=O)CNC(=O)[C@@H](NC(=O)[C@H](NC(=O)[C@H](Cc3ccccc3)NC(=O)[C@@H](N)CCCNC(=N)N)C(C)(C)S)[C@@H](C)O)C(=O)N21)C(=O)N[C@@H](Cc1ccc(O)cc1)C(=O)N1CCC[C@H]1C(=O)N[C@@H](CS)C(=O)O (some centres not stated) | – | 23
CC(C)C[C@H](NC(=O)CNC(=O)CNC(=O)[C@H](Cc1ccccc1)NC(=O)[C@H](Cc1cnc[nH]1)NC(=O)CNC(=O)[C@@H](NC(=O)[C@H](NC(=O)[C@H](Cc1ccccc1)NC(=O)[C@H](CCCNC(=N)N)NC(=O)[C@@H](N)CCC(N)=O)C(C)(C)S)[C@@H](C)O)C(=O)N[C@@H](Cc1ccc(O)cc1)C(=O)N1CCC[C@@H]1C(=O)N[C@H](CS)C(=O)N[C@@H](CC(N)=O)C(=O)NCC(=O)N1CCC[C@H]1C(=O)O | > 250 | –
CC(C)C[C@H](NC(=O)CNC(=O)CNC(=O)[C@H](Cc1ccccc1)NC(=O)[C@H](Cc1cnc[nH]1)NC(=O)CNC(=O)[C@@H](NC(=O)[C@H](CS)NC(=O)[C@H](Cc1ccccc1)NC(=O)[C@H](CCCNC(=N)N)NC(=O)[C@@H](N)CCC(N)=O)[C@@H](C)O)C(=O)N[C@@H](Cc1ccc(O)cc1)C(=O)N1CCC[C@H]1C(=O)N[C@@H](CS)C(=O)N[C@@H](CC(N)=O)C(N)=O | 6.1 | –
CC(C)C[C@H](NC(=O)c1cccc(CNC(=O)[C@H](Cc2ccccc2)NC(=O)[C@H](Cc2cnc[nH]2)NC(=O)CNC(=O)[C@@H](NC(=O)[C@@H](NC(=O)[C@H](Cc2ccccc2)NC(=O)[C@@H](N)CCCN=C(N)N)C(C)(C)S)[C@@H](C)O)c1)C(=O)N[C@@H](Cc1ccc(O)cc1)C(=O)N1CCC[C@H]1C(=O)N[C@@H](CS)C(=O)O | – | 57
CC(C)C[C@H](NC(=O)[C@H]1CS[C@@H]2CC[C@@H](NC(=O)[C@H](Cc3ccccc3)NC(=O)[C@H](Cc3cnc[nH]3)NC(=O)CNC(=O)[C@@H](NC(=O)[C@H](NC(=O)[C@H](Cc3ccccc3)NC(=O)[C@@H](N)CCCN=C(N)N)C(C)(C)S)[C@@H](C)O)C(=O)N12)C(=O)N[C@@H](Cc1ccc(O)cc1)C(=O)N1CCC[C@H]1C(=O)N[C@@H](CS)C(=O)O | – | 2.2
CC(C)C[C@H](NC(=O)CNC(=O)CNC(=O)[C@H](Cc1ccccc1)N(C)C(=O)[C@H](Cc1cnc[nH]1)NC(=O)CNC(=O)[C@@H](NC(=O)[C@@H](NC(=O)[C@H](Cc1ccccc1)NC(=O)[C@H](CCCN=C(N)N)NC(=O)[C@@H](N)CCC(N)=O)C(C)(C)S)[C@@H](C)O)C(=O)N[C@@H](Cc1ccc(O)cc1)C(=O)N1CCC[C@H]1C(=O)N[C@@H](CS)C(=O)N[C@@H](CC(N)=O)C(=O)NCC(=O)N1CCC[C@H]1C(=O)O | > 250 | –
CC(C)C[C@H](NC(=O)CNC(=O)CNC(=O)[C@H](Cc1ccccc1)NC(=O)[C@H](Cc1cnc[nH]1)NC(=O)CNC(=O)[C@@H](NC(=O)[C@@H](NC(=O)[C@H](Cc1ccccc1)NC(=O)[C@H](CCCNC(=N)N)NC(=O)[C@@H](N)CCC(N)=O)C(C)(C)S)[C@@H](C)O)C(=O)N(C)[C@@H](Cc1ccc(O)cc1)C(=O)N1CCC[C@H]1C(=O)N[C@@H](CS)C(=O)N[C@@H](CC(N)=O)C(=O)NCC(=O)N1CCC[C@H]1C(=O)O | 92 | –
CC(C)C[C@H](NC(=O)CNC(=O)CNC(=O)[C@H](Cc1ccccc1)NC(=O)[C@H](Cc1cnc[nH]1)NC(=O)CNC(=O)[C@@H](NC(=O)[C@H](CCCCN)NC(=O)[C@H](Cc1ccccc1)NC(=O)[C@H](CCCNC(=N)N)NC(=O)[C@@H](N)CCC(N)=O)[C@@H](C)O)C(=O)N[C@@H](Cc1ccc(O)cc1)C(=O)N1CCC[C@H]1C(=O)N[C@@H](CC(=O)O)C(=O)N[C@@H](CC(N)=O)C(=O)NCC(=O)N1CCC[C@H]1C(=O)O | – | 60
CC(C)C[C@H](NC(=O)CNC(=O)CNC(=O)[C@H](Cc1ccccc1)NC(=O)[C@H](Cc1cnc[nH]1)NC(=O)CNC(=O)[C@@H](NC(=O)[C@H](CN)NC(=O)[C@H](Cc1ccccc1)NC(=O)[C@H](CCCN=C(N)N)NC(=O)[C@@H](N)CCC(N)=O)[C@@H](C)O)C(=O)N[C@@H](Cc1ccc(O)cc1)C(=O)N1CCC[C@H]1C(=O)N[C@@H](CCC(=O)O)C(=O)N[C@@H](CC(N)=O)C(=O)NCC(=O)N1CCC[C@H]1C(=O)O (H-QRF[Dap]TGHFGGLYPENGP-OH) | – | > 125
